Data: PMC4191598 (Journal of Medicinal Chemistry, 2014)

Columns and labels:
[1] = target: T1, human TLR8 (Homo sapiens, UniProt Q9NR97); settings: earlier observation; cited from earlier work
T1 sequence (Q9NR97 27-1041): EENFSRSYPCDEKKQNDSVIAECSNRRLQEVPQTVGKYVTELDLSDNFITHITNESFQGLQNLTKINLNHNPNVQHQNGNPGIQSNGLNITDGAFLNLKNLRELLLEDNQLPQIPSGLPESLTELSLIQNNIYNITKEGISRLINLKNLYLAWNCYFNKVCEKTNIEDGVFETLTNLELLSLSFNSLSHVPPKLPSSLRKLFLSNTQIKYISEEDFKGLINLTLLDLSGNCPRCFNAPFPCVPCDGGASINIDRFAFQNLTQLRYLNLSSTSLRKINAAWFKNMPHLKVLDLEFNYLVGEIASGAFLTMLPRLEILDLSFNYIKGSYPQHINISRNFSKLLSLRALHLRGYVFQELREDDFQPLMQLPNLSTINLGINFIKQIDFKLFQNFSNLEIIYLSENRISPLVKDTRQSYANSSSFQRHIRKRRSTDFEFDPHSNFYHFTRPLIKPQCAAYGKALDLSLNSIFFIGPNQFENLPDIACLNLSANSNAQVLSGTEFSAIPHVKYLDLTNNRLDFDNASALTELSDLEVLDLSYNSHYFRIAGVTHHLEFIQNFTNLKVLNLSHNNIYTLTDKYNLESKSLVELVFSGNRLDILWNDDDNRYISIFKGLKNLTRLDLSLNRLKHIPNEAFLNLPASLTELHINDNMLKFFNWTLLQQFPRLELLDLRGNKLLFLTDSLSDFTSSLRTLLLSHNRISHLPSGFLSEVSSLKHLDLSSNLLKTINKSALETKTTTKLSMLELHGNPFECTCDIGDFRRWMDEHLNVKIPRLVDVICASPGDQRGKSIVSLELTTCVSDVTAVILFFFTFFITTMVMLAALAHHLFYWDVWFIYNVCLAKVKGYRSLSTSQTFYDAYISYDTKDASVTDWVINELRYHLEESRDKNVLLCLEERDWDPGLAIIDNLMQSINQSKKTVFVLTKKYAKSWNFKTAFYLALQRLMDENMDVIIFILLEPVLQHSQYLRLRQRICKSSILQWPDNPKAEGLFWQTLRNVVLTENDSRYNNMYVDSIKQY

[2] = test system: human peripheral blood mononuclear cells (hPBMCs); experiment: IFN-α induction in human PBMCs; type: cell-based; settings: 12 h stimulation, graded concentrations
How it was run: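 Fresh PBMCs were isolated on Ficoll–Hypaque gradients from venous blood of consenting donors and plated at 10^5 cells/well. They were stimulated for 12 h with graded concentrations of test compound. Supernatants were collected by centrifugation and assayed in triplicate with high-sensitivity multisubtype IFN-α ELISA.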

[3] = target: T2, human TLR7 (Homo sapiens, UniProt Q9NYK1); experiment: Human TLR7 reporter gene assay; type: cell-based; settings: for TLR7-agonistic activity (in words): TLR7 reporter gene assay
T2 sequence (Q9NYK1 27-1049): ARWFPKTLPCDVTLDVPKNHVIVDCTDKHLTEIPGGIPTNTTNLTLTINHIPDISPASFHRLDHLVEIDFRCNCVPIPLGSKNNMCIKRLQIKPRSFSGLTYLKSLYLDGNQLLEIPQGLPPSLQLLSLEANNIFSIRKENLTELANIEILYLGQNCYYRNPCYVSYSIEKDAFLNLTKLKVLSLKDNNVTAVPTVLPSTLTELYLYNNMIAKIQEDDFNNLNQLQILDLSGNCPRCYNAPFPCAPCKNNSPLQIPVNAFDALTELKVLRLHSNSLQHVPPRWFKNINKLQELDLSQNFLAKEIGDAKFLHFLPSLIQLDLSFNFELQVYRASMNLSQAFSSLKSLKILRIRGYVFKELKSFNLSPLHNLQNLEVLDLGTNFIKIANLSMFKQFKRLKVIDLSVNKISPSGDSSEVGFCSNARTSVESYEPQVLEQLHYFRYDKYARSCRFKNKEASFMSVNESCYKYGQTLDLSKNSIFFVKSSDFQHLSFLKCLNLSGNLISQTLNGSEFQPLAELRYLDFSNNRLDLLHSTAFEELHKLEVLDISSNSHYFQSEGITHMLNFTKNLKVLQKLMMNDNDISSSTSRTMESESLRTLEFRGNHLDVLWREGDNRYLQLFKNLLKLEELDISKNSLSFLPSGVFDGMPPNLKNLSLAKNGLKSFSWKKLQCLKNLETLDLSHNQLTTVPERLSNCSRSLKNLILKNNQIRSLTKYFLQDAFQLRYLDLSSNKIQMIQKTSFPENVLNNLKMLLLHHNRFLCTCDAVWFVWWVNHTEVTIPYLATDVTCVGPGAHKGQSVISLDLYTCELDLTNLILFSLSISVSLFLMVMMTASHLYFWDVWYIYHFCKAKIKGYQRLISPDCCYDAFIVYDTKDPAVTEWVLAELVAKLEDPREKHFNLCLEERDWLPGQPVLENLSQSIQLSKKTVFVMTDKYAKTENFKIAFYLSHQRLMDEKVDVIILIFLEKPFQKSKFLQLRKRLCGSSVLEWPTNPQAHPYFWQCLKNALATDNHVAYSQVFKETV

[4] = target: T1, human TLR8; experiment: Human TLR8 reporter gene assay; type: cell-based; settings: for TLR8-agonistic activity (in words): TLR8 reporter gene assay; for TLR7/TLR8 selectivity (in words): TLR7 and TLR8 reporter gene assays
How it was run: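 HEK-Blue cells carrying human TLR8, with secreted alkaline phosphatase under NF-κB/AP-1 promoter control, seeded at ~10^5 cells/mL and grown to confluency. Stimulated with graded concentrations of test compound. Supernatant sAP, proportional to NF-κB induction, read spectrophotometrically at 620 nm using an alkaline phosphatase-specific chromogen in the detection medium.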

[5] = test system: human lymphocytic subsets in whole blood; experiment: CD69 up-regulation in lymphocytic subsets, ex vivo whole human blood; type: cell-based; settings: 16.5 h

CCCCc1cc2c(o1)c(N)nc1ccccc12 [Compound 5, 2-butylfuro[2,3-c]quinolin-4-amine]
TLR8 agonism (in words) [1]: prominent and selective TLR8 agonism

CCCCc1nc2c(N)nc3ccccc3c2o1 [Compound 9, 2-Butyloxazolo[4,5-c]quinolin-4-amine]
IFN-α induction [2]: showed IFN-α inducing ability

CCCNc1nc2c(N)nc3ccccc3c2s1 [Compound 11, N^2-Propylthiazolo[4,5-c]quinoline-2,4-diamine]
EC50 [3]: 730 nM
IFN-α induction [2]: showed IFN-α inducing ability

CCCNc1nc2c(N)nc3ccccc3c2o1 [Compound 13, N^2-Propyloxazolo[4,5-c]quinoline-2,4-diamine]
TLR8-agonistic activity (in words) [4]: entirely devoid of any detectable TLR7- or TLR8-agonistic activity
TLR7-agonistic activity (in words) [3]: entirely devoid of any detectable TLR7- or TLR8-agonistic activity

CCC(=O)Nc1nc2c(N)nc3ccccc3c2s1 [Compound 16, N-(4-Aminothiazolo[4,5-c]quinolin-2-yl)propionamide]
TLR8-agonistic activity (in words) [4]: inactive
TLR7-agonistic activity (in words) [3]: inactive

Nc1nc2c(N)nc3ccccc3c2s1 [Compound 17, thiazolo[4,5-c]quinoline-2,4-diamine]
TLR8-agonistic activity (in words) [4]: inactive
TLR7-agonistic activity (in words) [3]: inactive

CCCCc1nc2c(s1)c(N)nc1ccccc12 [Compound 22a, 2-Butylthiazolo[5,4-c]quinolin-4-amine]
TLR8-agonistic activity (in words) [4]: completely inactive
TLR7-agonistic activity (in words) [3]: completely inactive

CCCCc1nc2c(o1)c(N)nc1ccccc12 [Compound 22b, 2-Butyloxazolo[5,4-c]quinolin-4-amine]
TLR8-agonistic activity (in words) [4]: negligibly low TLR8-agonistic activity

CCCCC1CN2C(N)=Nc3ccccc3C2=N1 (stereo not drawn) [Compound 27, 2-Butyl-2,3-dihydroimidazo[1,2-c]quinazolin-5-amine]
TLR8-agonistic activity (in words) [4]: entirely inactive
TLR7-agonistic activity (in words) [3]: entirely inactive

CCCCc1cn2c(N)nc3ccccc3c2n1 [Compound 29, 2-Butylimidazo[1,2-c]quinazolin-5-amine]
TLR8-agonistic activity (in words) [4]: entirely inactive
TLR7-agonistic activity (in words) [3]: entirely inactive

CCCCc1nc2c3ccccc3nc(N)n2n1 [Compound 33, 2-Butyl[1,2,4]triazolo[1,5-c]quinazolin-5-amine]
TLR8-agonistic activity (in words) [4]: inactive
TLR7-agonistic activity (in words) [3]: inactive

CCCCC1CN2C(=N1)C(N)=Nc1ccccc12 (stereo not drawn) [Compound 37, 2-Butyl-1,2-dihydroimidazo[1,2-a]quinoxalin-4-amine]
TLR7/TLR8 selectivity (in words) [4]: selective TLR8 agonists

CCCCc1cn2c(n1)c(N)nc1ccccc12 [Compound 39, 2-Butylimidazo[1,2-a]quinoxalin-4-amine]
TLR7/TLR8 selectivity (in words) [4]: selective TLR8 agonists

CCCCc1nc2c(N)nc3ccccc3n2n1 [Compound 46, 2-Butyl[1,2,4]triazolo[1,5-a]quinoxalin-4-amine]
TLR8-agonistic activity (in words) [4]: complete loss of activity
TLR7-agonistic activity (in words) [3]: complete loss of activity

CCCCc1nnc2c(N)nc3ccccc3n12 [Compound 49, 1-Butyl[1,2,4]triazolo[4,3-a]quinoxalin-4-amine]
TLR8-agonistic activity (in words) [4]: complete loss of activity
TLR7-agonistic activity (in words) [3]: complete loss of activity

CCCCn1cc2c(n1)c(N)nc1ccccc12 [Compound 53, 2-Butyl-2H-pyrazolo[3,4-c]quinolin-4-amine]
CD69 expression in cytokine-induced killer-, natural killer-, T- and B-lymphocytic subsets [5]: dramatically enhanced expression
IFN-α induction [2]: showed IFN-α inducing ability
